In the library only some 1.5% were active in any assay of this set; here they are far more common.
LANA-H2B inh: blockers of LANA interaction with H2A/H2B – biochemical, FP readout, HTS, primary screen. Protein LANA1 (Human herpesvirus 8 type P (isolate GK18)), Q9QR71. cell-free LANA-H2A/H2B peptide, fluorescence polarization. inhibition, % (concentration not given with the values). actives 0.6% (n = 320,000). AID 2629, 2010; in the data active = inhibition mostly above about 10%, no sharp cut-off; inactive = mostly below about 6.7%
T cell modulator: modulators of CD8 T cell-vesicle binding, primary screen, mouse 2C CD8+ T cells, flow cytometry | 2C CD8+ T cell-vesicle binding; stronger effect = lower value | response (vesicle binding), % at 7 µM | actives 0.068% (n = 330,000);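 active = response, share of CD8 T cells binding vesicles, and their 90th percentile fluorescence all below set limits, cut at about 80% in these data, passing the limit was not always enough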;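 note: values below 100% mean blocked vesicle binding to the CD8+ T cells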
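Material: 2C TCR transgenic mouse naive CD8+ T cells, MACS-purified. Also added: QL9-charged Drosophila Ld/ICAM-1/B7-1 vesicles. Timing: binding 1.5 h at 37 °C. Measured by: high-throughput flow cytometry with anti-B7-1 and anti-CD8 staining. Read-out: percent CD8+ FL2 mean versus row control. Controls: Unloaded micro-vesicles (low), QL9 vesicles with 0.7% DMSO (high).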
HDAC3 inh: HDAC3 deacetylase inhibitors, primary screen, biochemical, fluorescence, cell-free homogeneous; Histone deacetylase 3 (Homo sapiens), O15379; recombinant HDAC3, fluorogenic peptide/trypsin coupled; inhibition, % at 8.3 µM; actives 0.15% (n = 320,000); in the data active = inhibition above about 26%, passing the limit was not always enough
Arr AP2 block: inhibitors of beta-arrestin/AP2 binding, primary screen, biochemical, GPCR trafficking, flow cytometry; FITC-arrestin peptide / GST-AP2 beads; AP2 beta2 appendage carries R879A mutation; inhibition, % at 10 µM; actives 0.31% (n = 340,000); AID 504490, 2011;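 active = inhibition above a set limit, near 3 SD of compounds lacking own fluorescence, cut at about 54% in these data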;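 note: plate controls were DMSO wells for no effect and 5 µM unlabelled arrestin peptide for full effect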
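Material – GST-tagged AP2 beta2-adaptin appendage (R879A) on 4 µm glutathione beads · Probe or stimulus – fluorescein-tagged arrestin peptide at 50 nM final · Timing – 12 min plus 1 h, RT · Detection – bead flow cytometry, FITC channel · Read-out basis – inhibition as reduced fluorescein signal on beads, percent · Medium – PBS plus Tween 20 (0.05%) and BSA (0.1%)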
Pemphigus Ab inh: inhibitors of pemphigus antibody binding to DSG3, primary screen, biochemical, bead-based, flow cytometry, scFv-GFP; Desmoglein-3 (Homo sapiens), P32926; DSG3-coupled beads, scFv-anti-DSG3-GFP binding; stronger effect = lower value; binding (percent of control), % at 10 µM; actives 0.48% (n = 310,000); AID 588358, 2011;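 active = binding more than 3 SD below its plate's average and above zero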;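 note: hits lower antibody fragment binding to DSG3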
Target sequence (P32926 whole entry, looked up, the tested form may be a part): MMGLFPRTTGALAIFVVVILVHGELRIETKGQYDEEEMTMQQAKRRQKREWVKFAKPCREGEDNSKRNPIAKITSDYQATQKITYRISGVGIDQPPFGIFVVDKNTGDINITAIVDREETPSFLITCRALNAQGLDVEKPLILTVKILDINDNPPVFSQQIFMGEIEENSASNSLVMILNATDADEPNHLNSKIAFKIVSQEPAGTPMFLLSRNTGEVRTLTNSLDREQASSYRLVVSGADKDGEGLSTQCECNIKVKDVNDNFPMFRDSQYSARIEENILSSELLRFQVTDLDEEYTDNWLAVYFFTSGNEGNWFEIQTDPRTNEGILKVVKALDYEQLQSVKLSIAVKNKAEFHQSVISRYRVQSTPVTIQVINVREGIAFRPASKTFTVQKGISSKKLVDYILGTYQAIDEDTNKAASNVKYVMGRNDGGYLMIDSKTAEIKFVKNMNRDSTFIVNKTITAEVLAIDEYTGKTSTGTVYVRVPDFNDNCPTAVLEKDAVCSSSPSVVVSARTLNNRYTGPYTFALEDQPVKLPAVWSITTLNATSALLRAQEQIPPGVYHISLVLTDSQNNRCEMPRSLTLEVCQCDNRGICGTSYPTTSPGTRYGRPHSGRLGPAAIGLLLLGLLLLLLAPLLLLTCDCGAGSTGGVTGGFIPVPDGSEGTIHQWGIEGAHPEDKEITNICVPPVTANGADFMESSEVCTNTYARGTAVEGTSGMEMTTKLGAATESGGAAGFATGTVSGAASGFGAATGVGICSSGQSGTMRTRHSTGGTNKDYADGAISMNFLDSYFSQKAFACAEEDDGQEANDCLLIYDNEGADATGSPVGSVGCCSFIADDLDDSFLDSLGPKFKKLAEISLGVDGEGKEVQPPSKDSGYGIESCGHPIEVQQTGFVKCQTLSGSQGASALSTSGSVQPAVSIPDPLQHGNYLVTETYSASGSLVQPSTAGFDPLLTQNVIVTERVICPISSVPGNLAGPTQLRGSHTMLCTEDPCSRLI
Arr-AP2 CP1: inhibitors of arrestin peptide binding to AP2, confirmation, biochemical, cherry pick 1, flow cytometry beads. shares compounds with Arr AP2 block. GST-AP2 beads, FITC arrestin peptide binding; GST-fused beta2-adaptin appendage, R879A mutant. inhibition, % at 10 µM. actives 2% (n = 1,300). AID 504908, 2011;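 active = inhibition above a set limit, roughly 3 SD of non-fluorescent compound noise, cut at about 38% in these data; inactive = inhibition at or below that limit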;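 note: loss of bead fluorescence from 50 nM FITC arrestin peptide bound to appendage; 0% = negative control wells and 100% = excess unlabelled arrestin peptide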
GST GSH counter: GST-fluorescein capture on glutathione beads, confirmation, artefact control for arrestin-AP2 inhibitor project, biochemical, cherry pick 1, flow cytometry; GST-fluorescein binding to GSH beads, fluorescence, counter-screen; actives 2% (n = 1,300); inhibition, % at 10 µM; AID 588338, 2011; shares compounds with Arr AP2 block;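 active = inhibition above 50%, about 3 SD of the inhibition seen with non-fluorescent compounds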;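 note: fluorescein maleimide labelled GST captured on 4 micron glutathione beads; higher means more loss of bead fluorescence from quenching or blocked binding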
* = called active by the depositor.

Results for CSc1ccccc1C(=O)Nc1ccc(C)c(C)c1 ?
LANA-H2B inh: 1.0; T cell modulator: 409.5; HDAC3 inh: 2.8; Arr AP2 block: 54.4*; Arr-AP2 CP1: -9.0; GST GSH counter: -7.7

What do the screens show for `O=C(N/N=C/c1coc2ccc(Cl)cc2c1=O)c1ccncc1`?
LANA-H2B inh: 4.3; T cell modulator: 369.8; HDAC3 inh: 8.1; Arr AP2 block: 37.1; Pemphigus Ab inh: 96.9

What do the screens show for `CN(C)S(=O)(=O)n1cc(/C=C(\NC(=O)c2ccccc2Cl)C(=O)N2CCOCC2)c2ccccc21`?
LANA-H2B inh: 0.8; T cell modulator: 278.5; HDAC3 inh: -10.5; Arr AP2 block: -4.4; Pemphigus Ab inh: 96.5

What do the screens show for `Cc1ccc(NC(=O)CSCC(=O)N(C)CC(=O)Nc2ccccc2C(F)(F)F)cc1`?
Arr AP2 block: -7.1; Pemphigus Ab inh: 96.0

Results for CCCNC(=O)/C(C#N)=C1\N=C(NC(=O)c2ccco2)c2ccccc21 ?
LANA-H2B inh: 1.9; T cell modulator: 363.2; HDAC3 inh: 4.0; Arr AP2 block: -11.2; Pemphigus Ab inh: 102.5

Results for COc1ccc(/C=C/C(=O)OCC(=O)NC2CCCC(C)C2C)c(OC)c1 (stereo not drawn) ?
LANA-H2B inh: 5.6; T cell modulator: 171.1; HDAC3 inh: -5.6; Arr AP2 block: 64.0*; Pemphigus Ab inh: 103.7; Arr-AP2 CP1: 2.7; GST GSH counter: -6.0

How did CN1C[C@H]2CON(C)[C@H]2C[C@H]1c1cccc(N2CCOCC2)c1 do in these assays?
Arr AP2 block: 12.4; Pemphigus Ab inh: 105.3

What do the screens show for `Cc1ccc(CNC(=O)CS(=O)(=O)c2cn(CC(=O)N3CCOCC3)c3ccccc23)cc1`?
LANA-H2B inh: -1.8; T cell modulator: 227.2; HDAC3 inh: -8.1; Arr AP2 block: 60.0*; Pemphigus Ab inh: 112.3; Arr-AP2 CP1: -0.9; GST GSH counter: -12.4

Results for CCc1ccc(N2CC(C(=O)N/N=C/c3ccccc3)CC2=O)cc1 (stereo not drawn) ?
LANA-H2B inh: 2.8; T cell modulator: inactive; HDAC3 inh: 2.2; Arr AP2 block: 10.9

Results for C1=C(c2ccco2)N2CCN=C2S1 ?
LANA-H2B inh: 3.1; T cell modulator: 811.9; HDAC3 inh: -2.0; Arr AP2 block: -2.5; Pemphigus Ab inh: 106.1

What do the screens show for `O=C(N/N=C\c1ccc(-c2ccc([N+](=O)[O-])cc2)o1)C1COc2ccccc2O1` (stereo not drawn)?
LANA-H2B inh: -0.5; T cell modulator: 184.0; HDAC3 inh: 13.1; Arr AP2 block: -2.1; Pemphigus Ab inh: 92.1

How did O=C(CSc1ccc(S(=O)(=O)N2CCCCC2)cn1)Nc1ccccc1Br do in these assays?
LANA-H2B inh: 1.4; T cell modulator: 247.3; HDAC3 inh: 7.1; Arr AP2 block: 8.5; Pemphigus Ab inh: 91.8

How did O=S(=O)(/N=C(/Nc1cccc2ccccc12)c1ccccc1)c1cccs1 do in these assays?
LANA-H2B inh: -2.8; T cell modulator: 350.0; HDAC3 inh: -4.0; Arr AP2 block: 99.9*; Pemphigus Ab inh: 96.2; Arr-AP2 CP1: 5.0; GST GSH counter: -13.1

How did Cc1cccc(CS(=O)(=O)c2ncc(CO)n2C)c1 do in these assays?
LANA-H2B inh: 1.5; T cell modulator: 260.5; HDAC3 inh: -13.9; Arr AP2 block: -9.3; Pemphigus Ab inh: 95.7

Results for O=C1CCCC2=C1C(c1cccs1)Nc1ccccc1N2 (stereo not drawn) ?
LANA-H2B inh: -0.7; T cell modulator: 222.7; HDAC3 inh: 1.4; Arr AP2 block: 70.1*; Pemphigus Ab inh: 128.4; Arr-AP2 CP1: -4.3; GST GSH counter: -3.5

What do the screens show for `CCOC(=O)C1=C(COC(=O)COc2ccccc2C#N)NC(=O)NC1C` (stereo not drawn)?
LANA-H2B inh: -2.8; T cell modulator: 246.5; HDAC3 inh: 2.8; Arr AP2 block: -15.2; Pemphigus Ab inh: 98.7; Arr-AP2 CP1: -13.8; GST GSH counter: -2.5

Results for COc1ccc(S(=O)(=O)NC(C)C(=O)NCc2ccccn2)cc1Cl (stereo not drawn) ?
LANA-H2B inh: -2.6; T cell modulator: 151.5; HDAC3 inh: -4.9; Arr AP2 block: 5.8; Pemphigus Ab inh: 105.0

What do the screens show for `COc1ccc(CN2CCNC(=O)C2CC(=O)NCCc2nc(C)c3c(n2)CCC3)cc1C` (stereo not drawn)?
LANA-H2B inh: 5.3; T cell modulator: 392.3; HDAC3 inh: -0.4; Arr AP2 block: 23.8; Pemphigus Ab inh: 101.4

Results for Cc1ccc(NC(=O)CC(=O)c2ccccc2)cc1C ?
LANA-H2B inh: 1.6; T cell modulator: 369.0; HDAC3 inh: 3.0; Arr AP2 block: 11.5; Pemphigus Ab inh: 114.4; Arr-AP2 CP1: 3.8; GST GSH counter: 0.2

Results for COc1ccc(-c2nc(CS(=O)CC(=O)NC3CCC(C)CC3)c(C)o2)cc1OC (stereo not drawn) ?
LANA-H2B inh: 0.7; T cell modulator: 296.3; HDAC3 inh: -1.9; Arr AP2 block: 54.5*; Pemphigus Ab inh: 100.1; Arr-AP2 CP1: -10.7; GST GSH counter: 0.1

Results for Cc1ccc(SCC(=O)NC(=O)NC2CCCC2)c(C)c1 ?
Arr AP2 block: 63.7*; Pemphigus Ab inh: 114.2; Arr-AP2 CP1: -4.4; GST GSH counter: -5.5

How did CCOC(=O)C1=C(COC(=O)COc2ccc(C(C)=O)cc2)NC(=O)NC1C (stereo not drawn) do in these assays?
LANA-H2B inh: -2.2; T cell modulator: 344.0; HDAC3 inh: 2.4; Arr AP2 block: -1.9; Pemphigus Ab inh: 95.8; Arr-AP2 CP1: 5.2; GST GSH counter: 0.6

Results for NS(=O)(=O)c1ccc(NC(=O)C2C3C=CC(C3)C2C(=O)O)cc1 (stereo not drawn) ?
LANA-H2B inh: 4.9; T cell modulator: 162.2; HDAC3 inh: 3.8; Arr AP2 block: 57.8*; Pemphigus Ab inh: 99.9; Arr-AP2 CP1: 24.1; GST GSH counter: -7.0

What do the screens show for `Cc1ccc2c(c1)N(C(C)C(=O)NCc1ccccn1)C(=O)CO2` (stereo not drawn)?
LANA-H2B inh: 1.4; T cell modulator: 258.3; HDAC3 inh: 1.3; Arr AP2 block: -11.6; Pemphigus Ab inh: 88.4

Results for Cn1cc(Cl)c(C(=O)OCC(=O)c2ccccc2)n1 ?
LANA-H2B inh: -3.0; T cell modulator: 116.0; HDAC3 inh: -2.1; Arr AP2 block: -0.5; Pemphigus Ab inh: 109.0
